3 compounds from ChEMBL document CHEMBL5247635 (Eur J Med Chem, 2022) can be followed below.

A short description of data set [1]: Selectivity index, ratio of CC50 for human HepG2 cells to EC50 for GFP-expressing Leishmania infantum intracellular amastigotes infected in human THP-1 derived macrophage cells. It is filed as toxicity, cell-based. As to conditions: read-out: Ratio CC50/EC50.
In data set [2] the target is Trypanothione reductase (Trypanosoma brucei brucei, UniProt P39051). Nature of the data set: Inhibition of HIS-tagged recombinant Trypanosoma brucei TryR oxidoreductase activity expressed in Escherichia coli in the presence of NADPH by spectrophotometry based DTNB-coupled assay. The essentials:
(§1)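 HIS-tagged TryR from each species was expressed in E. coli. Activity was read by DTNB-coupled assay at 26 °C in 40 mM HEPES pH 7.5, 1 mM EDTA, 30 µM NADP+, 25 µM DTNB, 150 µM NADPH, 1.75% DMSO. Conditions were 50 µM TS2 and 0.5 nM enzyme; reaction started with NADPH + TS2. TNB absorbance at 412 nm. Three independent experiments.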

Data set [3] addresses Trypanothione reductase (Leishmania infantum) (UniProt A4HSF7). Briefly: Mixed non-competitive inhibition of Leishmania infantum TryR using TS2 as substrate assessed as increase in apparent inhibition constant of initial EI complex by plot analysis. The essentials: (§2)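 Final assay: 40 mM HEPES pH 7.5, 1 mM EDTA, 300 µM NADPH, 60 µM NADP+, 150 µM DTNB, 3.1–100 µM TS2, 1.04% DMSO, 0.5 nM LiTryR, with serially diluted inhibitor. Enzyme was added last by automated dispenser to avoid preincubation. Progress curves were read at 412 nm at 26 °C; initial and steady-state velocities were fitted to kinetic models. Three independent experiments.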

The target in data set [4] is T1, Trypanothione reductase (Leishmania infantum, UniProt A4HSF7). Briefly: Mixed non-competitive inhibition of Leishmania infantum TryR using TS2 as substrate assessed as inhibition constant of first equilibrium by plot analysis. The procedure, abridged:
as §2

Data set [5] addresses T1, Trypanothione reductase. Nature of the data set: Inhibition of HIS-tagged recombinant Leishmania infantum TryR oxidoreductase activity expressed in Escherichia coli in the presence of NADPH by spectrophotometry based DTNB-coupled assay. The procedure, abridged:
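HIS-tagged LiTryR was used in a DTNB-coupled assay at 26 °C. Buffer: 40 mM HEPES pH 7.5, 1 mM EDTA, 30 µM NADP+, 25 µM DTNB, 150 µM NADPH, 1.75% DMSO. Standard runs used 1 µM TS2 and 7 nM enzyme; cross-species runs used 50 µM TS2 and 0.5 nM enzyme. Started with NADPH + TS2; TNB read at 412 nm. Compounds were screened at 75 µM first. Three independent experiments.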

The target of data set [6] is Trypanothione reductase (Trypanosoma cruzi, UniProt P28593). Nature of the data set: Inhibition of HIS-tagged recombinant Trypanosoma cruzi TryR oxidoreductase activity expressed in Escherichia coli in the presence of NADPH by spectrophotometry based DTNB-coupled assay. The procedure, abridged: as §1
Sequence of Trypanothione reductase (Trypanosoma cruzi, UniProt P28593) (P28593 whole entry): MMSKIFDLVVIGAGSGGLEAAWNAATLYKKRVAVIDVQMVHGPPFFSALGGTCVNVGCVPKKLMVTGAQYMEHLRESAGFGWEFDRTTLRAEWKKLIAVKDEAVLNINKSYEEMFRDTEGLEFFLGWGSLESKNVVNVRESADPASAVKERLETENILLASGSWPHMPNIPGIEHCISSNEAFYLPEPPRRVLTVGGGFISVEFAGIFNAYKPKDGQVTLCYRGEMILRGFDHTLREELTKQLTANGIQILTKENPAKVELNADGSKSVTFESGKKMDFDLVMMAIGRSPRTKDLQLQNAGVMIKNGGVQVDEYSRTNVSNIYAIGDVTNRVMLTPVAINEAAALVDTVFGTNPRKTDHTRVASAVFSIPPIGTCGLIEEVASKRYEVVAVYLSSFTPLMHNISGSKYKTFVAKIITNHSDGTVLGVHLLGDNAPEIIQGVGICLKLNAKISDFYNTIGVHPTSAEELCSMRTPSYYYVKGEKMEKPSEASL
Data set [7] can be described thus: Cytotoxicity against human HepG2 cells assessed as reduction in cell proliferation measured after 72 hrs by crystal violet staining based analysis. It is filed as toxicity.
Data set [8] has as its system Leishmania infantum. Nature of the data set: Antileishmanial activity against GFP-expressing Leishmania infantum intracellular amastigotes infected in human THP-1 derived macrophage cells assessed as reduction in parasite viability measured for 72 hrs by resazurin/alamar blue fluorometric assay. It is filed as functional, organism-based. The essentials: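 Human THP-1-derived macrophages infected with GFP-expressing L. infantum amastigotes; compounds at 2.3–75 µM, infected cells monitored for 72 h. EC50 ± SE from three independent experiments.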

Data set [9] in a line: Cytotoxicity against human HepG2 cells assessed as reduction in cell proliferation treated for 24 hrs by crystal violet staining based analysis. It is filed as toxicity.
The target of data set [10] is Trypanothione reductase (Leishmania infantum) (UniProt A4HSF7). Nature of the data set: Time-dependent inhibition of Leishmania infantum TryR using TS2 as substrate assessed as decrease in initial velocity rate at fixed TS2 concentration. The procedure, abridged: as §2
Sequence of Trypanothione reductase (Leishmania infantum) (A4HSF7 as listed by the source): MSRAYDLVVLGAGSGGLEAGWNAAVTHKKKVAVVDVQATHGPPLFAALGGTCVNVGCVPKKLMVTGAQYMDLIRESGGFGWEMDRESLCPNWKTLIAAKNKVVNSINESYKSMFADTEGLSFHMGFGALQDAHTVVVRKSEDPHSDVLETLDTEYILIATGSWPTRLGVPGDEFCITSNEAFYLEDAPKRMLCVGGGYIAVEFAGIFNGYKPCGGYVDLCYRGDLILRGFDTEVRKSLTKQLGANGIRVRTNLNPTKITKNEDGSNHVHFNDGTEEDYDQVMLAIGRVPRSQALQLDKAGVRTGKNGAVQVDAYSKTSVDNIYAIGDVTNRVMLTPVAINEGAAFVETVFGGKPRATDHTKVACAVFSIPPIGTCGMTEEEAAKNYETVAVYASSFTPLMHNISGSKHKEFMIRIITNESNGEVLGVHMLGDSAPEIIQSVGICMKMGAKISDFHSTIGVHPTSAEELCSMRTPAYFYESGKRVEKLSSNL
The target of data set [11] is T1, Trypanothione reductase. Briefly: Disruption of HIS-FLAG-tagged recombinant Leishmania infantum TryR dimerization expressed in Escherichia coli Rossetta BL21 (DE3) cells incubated for 16 hrs by ELISA analysis. The essentials:
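400 nM HIS-FLAG-tagged LiTryR (co-purified with HIS-tagged LiTryR as heterodimer) incubated with compound (3.1–75 μM) in 50 mM Tris pH 8.0, 300 mM NaCl, 16 h, 37 °C with vigorous shaking; centrifuged, supernatant captured on α-FLAG plates, detected with HRP-α-HIS antibody and o-phenylenediamine, A490. Signal normalized to DMSO; IC50 by nonlinear regression; triplicate, three independent experiments.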

Data set [12] concerns Leishmania infantum. Nature of the data set: Antileishmanial activity against H2O2-induced Leishmania infantum promastigotes assessed as reduction in non-protein thiol content at 75 uM treated for 1 hr in presence of BSO by CMF diacetate probe based flow cytometry relative to control. It is filed as functional. Set-up: scale not given: the % may be the effect or the level left. The procedure, abridged: (§3)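 Promastigotes grown in RPMI-1640 with 10% FCS and 25 mM HEPES pH 7.2 at 26 °C. Treatments were 75 µM for 1 h, 5 mM BSO for 72 h, or both combined; vehicle served as control. Some parasites were also H2O2-treated. Non-protein thiols read by flow cytometry as CMF diacetate green fluorescence in PI-excluding live parasites. Means of nine independent experiments with 99.0% confidence intervals.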

In data set [13] the target is T1, Trypanothione reductase. Briefly: Mixed non-competitive inhibition of Leishmania infantum TryR using TS2 as substrate assessed as inhibition constant of two-step induced-fit mechanism by plot analysis. The essentials:
as §2

Data set [14] concerns the target Trypanothione reductase (Leishmania infantum) (UniProt A4HSF7). Nature of the data set: Time-dependent inhibition of Leishmania infantum TryR using TS2 as substrate assessed as decrease in final steady-state velocity at fixed TS2 concentration. The essentials:
as §2

Data set [15] has as its target Trypanothione reductase (Trypanosoma congolense, UniProt P13110). Nature of the data set: Inhibition of HIS-tagged recombinant Trypanosoma congolense TryR oxidoreductase activity expressed in Escherichia coli in the presence of NADPH by spectrophotometry based DTNB-coupled assay. The essentials: as §1
For data set [16], the target named is Trypanothione reductase (Leishmania infantum) (UniProt A4HSF7). Nature of the data set: Mixed non-competitive inhibition of Leishmania infantum TryR using TS2 as substrate assessed as increase in apparent inhibition constant of high affinity EI complex by plot analysis. The procedure, abridged:
as §2

Data set [17] in a line: Thermodynamic aqueous solubility of compound at 25 degreeC measured after 24 hrs by HPLC analysis. It is filed as physicochemical. As to conditions: buffer, read-out: Therm_solubility. The procedure, abridged:
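Excess compound was suspended in water (pH 5.5), sonicated 10 min, equilibrated overnight at room temperature, and centrifuged. Supernatant was diluted and quantified by HPLC (UV 254 nm) against a five-point standard curve (10–500 µM).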

For data set [18], the system named is Leishmania infantum. Briefly: Antileishmanial activity against Leishmania infantum promastigotes assessed as reduction in total thiol content at 75 uM treated for 1 hr by CMF diacetate probe based flow cytometry relative to control. Set-up: scale not given: the % may be the effect or the level left. It is filed as functional. The essentials: as §3
The nature of data set [19]: Selectivity index, ratio of CC50 for human HepG2 cells to EC50 for Leishmania infantum MCAN/ES/89/IPZ229/1/89 axenic amastigotes. It is filed as toxicity. As to conditions: read-out: Ratio CC50/EC50.
For data set [20], the system named is Leishmania infantum. Nature of the data set: Antileishmanial activity against Leishmania infantum MCAN/ES/89/IPZ229/1/89 axenic amastigotes assessed as reduction in parasite viability treated for 24 hrs by PI staining based flow cytometry. It is filed as functional, organism-based. As to conditions: MCAN/ES/89/IPZ229/1/89, 24 h. The procedure, abridged: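 Axenic amastigotes were seeded from log-phase cultures at 10^5 parasites/mL in M199-based medium at pH 5.4. They were derived from promastigotes by 3 days at 37 °C. Compounds at 2.3–75 µM for 24 h at 37 °C. Viability read by propidium iodide flow cytometry. EC50 ± SE from three independent experiments, each in triplicate.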

Data set [21] relates to Leishmania infantum. Nature of the data set: Antileishmanial activity against Leishmania infantum promastigotes assessed as reduction in non-protein thiol content at 75 uM incubated for 1 hrs by CMF diacetate probe based flow cytometry relative to control. It is filed as functional. Further details: scale not given: the % may be the effect or the level left. The essentials: as §3

For data set [22], the target named is T1, Trypanothione reductase. Nature of the data set: Competitive inhibition of HIS-FLAG-tagged recombinant Leishmania infantum TryR expressed in Escherichia coli assessed as dissociation constant by SPR assay.
Data set [23] addresses T1, Trypanothione reductase. Briefly: Competitive inhibition of HIS-FLAG-tagged recombinant Leishmania infantum TryR expressed in Escherichia coli using TS2 substrate assessed as inhibition constant in the presence of NADPH by spectrophotometry based DTNB-coupled assay.
Data set [24] has as its system Leishmania infantum. Briefly: Antileishmanial activity against H2O2-induced Leishmania infantum promastigotes assessed as reduction in non-protein thiol content at 5 mM treated for 72 hrs by CMF diacetate probe based flow cytometry relative to control. It is filed as functional. Further details: scale not given: the % may be the effect or the level left. The procedure, abridged:
as §3

For data set [25], the system named is Leishmania infantum. Nature of the data set: Antileishmanial activity against Leishmania infantum promastigotes assessed as reduction in parasite growth at 5 mM treated for 72 hrs. It is filed as functional, organism-based.

Each structure is given as a SMILES string. Active and inactive are the calls of the source. The calls are words filed in the database; no cut-off is given here.

T1 sequence (A4HSF7 whole entry): as the sequence (A4HSF7 as listed by the source) above
Sequence of Trypanothione reductase (Trypanosoma congolense, UniProt P13110) (P13110 whole entry): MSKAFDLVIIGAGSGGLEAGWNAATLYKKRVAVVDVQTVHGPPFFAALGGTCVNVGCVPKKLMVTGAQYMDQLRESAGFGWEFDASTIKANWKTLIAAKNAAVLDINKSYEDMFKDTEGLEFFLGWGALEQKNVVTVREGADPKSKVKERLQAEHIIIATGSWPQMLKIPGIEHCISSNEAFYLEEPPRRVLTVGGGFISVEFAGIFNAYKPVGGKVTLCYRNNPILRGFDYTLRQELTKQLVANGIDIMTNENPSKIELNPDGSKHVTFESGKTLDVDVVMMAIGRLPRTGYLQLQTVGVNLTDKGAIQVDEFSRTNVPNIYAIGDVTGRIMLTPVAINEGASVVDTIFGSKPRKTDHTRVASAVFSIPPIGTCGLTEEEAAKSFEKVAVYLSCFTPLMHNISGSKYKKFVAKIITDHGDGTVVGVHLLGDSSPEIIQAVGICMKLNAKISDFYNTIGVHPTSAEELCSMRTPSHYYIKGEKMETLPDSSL
Sequence of Trypanothione reductase (Trypanosoma brucei brucei, UniProt P39051) (P39051 whole entry): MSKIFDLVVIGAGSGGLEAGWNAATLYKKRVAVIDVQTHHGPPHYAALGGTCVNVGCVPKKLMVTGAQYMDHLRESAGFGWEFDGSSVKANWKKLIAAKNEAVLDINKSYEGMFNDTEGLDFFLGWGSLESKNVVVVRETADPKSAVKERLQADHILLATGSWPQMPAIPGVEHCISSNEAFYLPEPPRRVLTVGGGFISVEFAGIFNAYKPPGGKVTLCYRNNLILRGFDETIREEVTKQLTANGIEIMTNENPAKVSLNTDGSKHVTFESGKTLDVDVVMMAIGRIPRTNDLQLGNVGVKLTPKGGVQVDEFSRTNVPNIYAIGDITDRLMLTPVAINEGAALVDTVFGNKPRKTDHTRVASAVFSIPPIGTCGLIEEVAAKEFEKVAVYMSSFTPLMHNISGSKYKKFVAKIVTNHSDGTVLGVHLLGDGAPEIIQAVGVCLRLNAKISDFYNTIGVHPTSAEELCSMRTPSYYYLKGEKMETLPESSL

With `C[n+]1nn(-c2ccc(-c3nc(CCc4ccc(-c5ccccc5)cc4)cs3)c(OCCN3CCNC3=O)c2)cc1CCCCN.O=C(O)C(F)(F)F.O=S(=O)([O-])C(F)(F)F`, the selectivity ratio in [1] was more than 8.6; in data set [19], more than 6.5. For the same compound, the 50% inhibitory concentration (IC50) at Trypanothione reductase [2] is 4.9 µM; at Trypanothione reductase [5] it was 5.2 µM; on Trypanothione reductase [6], 9.2 µM; at Trypanothione reductase [11], 10.3 µM; on Trypanothione reductase [15], 3.6 µM. Further, the inhibition entry in data set [3], in [10], in data set [14] and in data set [16] was “Active” in each case. Further, the values for the Ki on Trypanothione reductase [4] and on Trypanothione reductase [13] were 1.2 µM and 0.2 µM, respectively. Further, in [7], the CC50 at 72 h was more than 75 µM. Further, the results for the EC50 in the data set on Leishmania infantum [8] and in the data set on Leishmania infantum [20] were 8.7 µM and 11.6 µM, respectively. In data set [9], the CC50 at 24 h was more than 75 µM. Further, the results for the Activity in the data set with Leishmania infantum [12], with Leishmania infantum [18] and in the data set with Leishmania infantum [21] were 50%, 15% and 20%, respectively. In addition, in data set [17], the solubility thermodynamic at 24 h was 12.4 mg/mL.

`C[n+]1nn(-c2ccc(-c3nc(CCc4ccccc4)cs3)c(OCCN3CCNC3=O)c2)cc1CCCCN.O=C(O)C(F)(F)F.O=S(=O)([O-])C(F)(F)F`: the IC50 was determined as 26.9 µM on Trypanothione reductase [2], 9.4 µM on Trypanothione reductase [5], 48.5 µM at Trypanothione reductase [6] and 18.7 µM on Trypanothione reductase [15]. Besides, at Trypanothione reductase [22], the Kd came to 1 µM. Further, the 50% cytotoxic concentration (CC50) at 24 h in data set [9] was more than 75 µM. Besides, the solubility thermodynamic at 24 h in data set [17] was more than 15.9 mg/mL. Also, the Ki on Trypanothione reductase [23] is 7.3 µM. Further, the selectivity ratio in [19] is more than 1.1. Further, in the data set with Leishmania infantum [20], the EC50 was found to be 66.6 µM.

With `CCCCS(=N)(=O)CCC(N)C(=O)O` (racemic) [BUTHIONINE SULFOXIMINE], the Activity with Leishmania infantum [24] is on record as 50%. The outcome in the data set on Leishmania infantum [25] was inactive.
